{"source": "paper PMC3447631", "about": "(Chemistry & biology, 2012)", "key": {"HNF4α": {"molecular_target": "T1, HNF4α (Homo sapiens, UniProt P41235)", "T1 sequence (P41235 1-474)": "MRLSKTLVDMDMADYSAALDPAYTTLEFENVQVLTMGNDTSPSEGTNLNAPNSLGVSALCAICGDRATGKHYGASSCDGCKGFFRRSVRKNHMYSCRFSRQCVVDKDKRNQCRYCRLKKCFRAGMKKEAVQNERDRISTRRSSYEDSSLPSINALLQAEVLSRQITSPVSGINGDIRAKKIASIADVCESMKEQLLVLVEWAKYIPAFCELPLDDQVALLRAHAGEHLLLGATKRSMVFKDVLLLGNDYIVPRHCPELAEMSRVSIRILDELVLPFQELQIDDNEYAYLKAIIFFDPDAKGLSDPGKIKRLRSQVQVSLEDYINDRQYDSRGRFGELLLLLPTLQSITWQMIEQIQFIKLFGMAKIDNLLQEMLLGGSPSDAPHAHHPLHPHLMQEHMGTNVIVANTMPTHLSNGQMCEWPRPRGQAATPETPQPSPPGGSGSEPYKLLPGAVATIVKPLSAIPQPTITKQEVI", "test": "DARTS assay in HepG2 cells", "type": "binding", "settings": "HepG2, 20μM, 24hr, subtilisin", "in_short": "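DARTS: HepG2 cells were treated with DMSO or test compound at 20μM for 24hr. Read-out is the ligand-induced change in HNF4α sensitivity to proteolysis.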"}, "Hep3B-Luc cells": {"tested_on": "Hep3B-Luc cells", "test": "Hep3B-Luc cytotoxicity", "type": "cell-based, human", "in_short": "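Hep3B cells engineered to express luciferase from a CMV promoter, tested alongside primary hepatocytes. Viability was read as bioluminescence at 24, 48 and 72 hours after treatment. Cell division was followed by BrdU uptake, with Oil Red O fat staining.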"}, "Solubility": {"test": "Solubility", "type": "physicochemical", "settings": "limits deliverable dose in vivo"}, "Hep3B cells": {"tested_on": "Hep3B cells", "test": "Hep3B-Luc orthotopic xenograft in liver of nude mice", "type": "in vivo", "settings": "30 mg/kg IP daily or every other day", "in_short": "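Orthotopic model: luciferase-expressing Hep3B cells were injected into the liver parenchyma of nude mice. Once tumour was established (luciferase counts doubled on 3 consecutive bioluminescent reads), mice received test compound 30 mg/kg IP daily or every other day as tolerated, or DMSO vehicle. Tumour and normal liver were harvested after 20–57 days for Oil Red O, cleaved caspase-3 immunostaining and TUNEL.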"}, "[1]": {"test": "In vivo PK studies in mice", "settings": "mouse, plasma"}, "L-type calcium channel": {"tested_on": "L-type calcium channel", "test": "Ricerca hit profiling panel: L-type calcium channel", "type": "binding", "settings": "Ricerca panel of 41 receptors/enzymes"}, "HNF4α protein": {"tested_on": "HNF4α protein", "test": "HNF4α protein and Ki67 in mouse tissues after IP injection", "type": "in vivo", "settings": "mice"}, "T6PNE cells": {"tested_on": "T6PNE cells", "test": "Acylcarnitine analysis by GC/MS of T6PNE cell extracts", "type": "cell-based, human"}, "HNF4α DNA binding": {"molecular_target": "T2, HNF4α DNA binding (Homo sapiens, UniProt P41235)", "T2 sequence (P41235 1-474)": "T1 sequence (P41235 1-474)", "test": "HNF4α DNA binding, HNF TransAM ELISA on HepG2 nuclear extracts", "type": "cell-based", "settings": "HepG2 incubated overnight with compound", "in_short": "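HepG2 cells were incubated overnight with test compound. Nuclear protein extracts (5μg) were added to wells bearing an oligonucleotide with an HNF4α binding site. Bound HNF4α was detected with an anti-HNF4α antibody (ELISA). Mean ± SD, n=3 biological replicates; Student's t-test.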"}, "[2]": {"tested_on": "primary murine hepatocytes", "test": "Primary murine hepatocytes in vitro", "type": "cell-based", "in_short": "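Primary murine hepatocytes were exposed to DMSO or test compound (5μM) for 3 days, then fixed and stained with Oil Red O.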"}, "liver": {"tested_on": "liver", "test": "Hepatic steatosis in mice", "type": "in vivo", "settings": "10 and 30 mg/kg IP, dose-dependent"}, "HNF4α gene expression [3]": {"tested_on": "HNF4α gene expression", "test": "HNF4α mRNA expression in HepG2 cells", "type": "cell-based", "settings": "48 hours", "in_short": "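HNF4α mRNA in treated HepG2 cells measured by Q-PCR and normalized to 18S rRNA. Differences in expression assessed by Student's t-test.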"}, "p57Kip2 expression": {"tested_on": "p57Kip2 expression", "test": "Kip2 mRNA in T6PNE cells", "type": "cell-based, human", "in_short": "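Kip2 mRNA in T6PNE cells measured by Q-PCR, normalized to 18s rRNA. Treated and DMSO vehicle cells were compared by Student's t-test.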"}, "PPARγ": {"tested_on": "PPARγ", "type": "cell-based", "settings": "PPRE-Luc, HeLa", "in_short": "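HeLa cells were co-transfected with a PPRE-Luc reporter, with or without a PPARγ expression vector, then treated with test compound. Read-out was luciferase activity; mean ± SE, n=3.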"}, "CYP (2C19)": {"molecular_target": "CYP (2C19) (Homo sapiens, UniProt P33261)", "sequence (P33261 whole entry)": "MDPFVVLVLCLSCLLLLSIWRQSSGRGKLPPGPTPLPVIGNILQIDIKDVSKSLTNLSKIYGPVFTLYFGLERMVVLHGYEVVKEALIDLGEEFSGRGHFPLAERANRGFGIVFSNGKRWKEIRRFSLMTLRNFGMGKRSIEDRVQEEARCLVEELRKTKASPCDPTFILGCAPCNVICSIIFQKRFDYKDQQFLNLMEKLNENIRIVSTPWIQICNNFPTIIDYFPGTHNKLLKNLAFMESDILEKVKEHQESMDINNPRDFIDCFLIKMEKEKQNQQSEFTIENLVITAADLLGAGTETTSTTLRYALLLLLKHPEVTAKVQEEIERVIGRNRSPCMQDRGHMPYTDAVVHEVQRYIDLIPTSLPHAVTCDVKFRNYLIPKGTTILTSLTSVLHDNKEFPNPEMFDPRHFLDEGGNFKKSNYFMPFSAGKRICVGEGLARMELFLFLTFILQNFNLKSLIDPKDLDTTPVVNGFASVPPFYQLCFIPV", "test": "Ricerca hit profiling panel: CYP 2C19", "type": "biochemical", "settings": "Ricerca panel of 41 receptors/enzymes"}, "HNF4α gene expression [4]": {"tested_on": "HNF4α gene expression", "test": "HNF4α mRNA expression in MIN6 cells", "type": "cell-based, murine", "settings": "5 hours"}, "tumor cell lines": {"tested_on": "tumor cell lines", "test": "Toxicity to tumor cell lines versus cultured primary cells in vitro", "type": "cell-based"}, "[5]": {"test": "Hepatic microsomal stability", "type": "in vitro ADME", "settings": "60-minute incubation in vitro"}, "[6]": {"tested_on": "HNF4α-responsive OTC promoter", "test": "OTC promoter-luciferase reporter co-transfected with full length human HNF4α", "type": "cell-based", "settings": "1μM, 48 hours"}, "[7]": {"tested_on": "panel of 60 human tumor cell lines", "test": "NCI DTP panel of 60 human tumor cell lines", "type": "cell-based", "settings": "NCI/NIH DTP screen"}, "[8]": {"tested_on": "endogenous insulin promoter", "test": "Endogenous insulin mRNA", "type": "cell-based, human", "settings": "T6PNE cells", "in_short": "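Q-PCR of endogenous insulin mRNA in T6PNE cells after 48 h exposure to test compound across a concentration series. For fatty acids, cells got 1μM tamoxifen plus fatty acid or DMSO vehicle for 48 hours before RNA harvest. Insulin mRNA was normalized to GAPDH or 18S rRNA; mean ± SE, n=3.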"}, "[9]": {"test": "Tolerability and VetScan liver panel blood chemistry in mice", "type": "in vivo", "in_short": "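NONcNZO10/LtJ or ICR mice received vehicle (DMSO) or test compound IP once daily for 5 days. Normal-mouse groups were DMSO, 30 mg/kg/day and 10 mg/kg/day (n=4 each). Blood was drawn before sacrifice and run on a VetScan analyzer for ALP, ALT, GGT (IU/L), bile acids (μmol/L), total bilirubin, BUN, cholesterol (mg/dL) and albumin (g/dL).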"}}, "note": "Entries after “also recorded” stand apart in the source; their conditions may differ.", "data": [{"molecule": "Cc1ccc([N+](=O)[O-])cc1S(=O)(=O)n1c(C)nc2ccccc21", "note": "[BI6015, 2-Methyl-1-(2-methyl-5-nitrophenylsulfonyl)-1H-benzo[d]imidazole]", "values": [{"measurement": "effect on HNF4α protease sensitivity (DARTS)", "setting": "HNF4α", "value": "induced altered HNF4α protease sensitivity"}, {"measurement": "BrdU incorporation in Hep3B-Luc cells", "setting": "Hep3B-Luc cells; after 48 hours of treatment", "value": "decreased"}, {"measurement": "toxicity to Hep3B cells", "setting": "Hep3B-Luc cells; bioluminescence, 24, 48 and 72 hours", "value": "markedly toxic"}, {"measurement": "solubility", "setting": "Solubility", "value": "limited solubility"}, {"measurement": "apoptosis (TUNEL, cleaved caspase-3) in the normal liver", "setting": "Hep3B cells", "value": "but not in the normal liver"}, {"measurement": "apoptosis (TUNEL, cleaved caspase-3) within the tumor", "setting": "Hep3B cells", "value": "high levels of apoptotic cells"}, {"measurement": "tumor luciferase counts", "setting": "Hep3B cells", "value": "some treated animals exhibited decreased luciferase counts, this did not occur in all animals"}, {"measurement": "Oil Red O staining in normal liver and tumor", "setting": "Hep3B cells; 20–57 days", "value": "marked induction"}, {"measurement": "AUC", "setting": "[1]; ip, 30 mg/kg", "value": 26.7, "unit": "ng·h/mL"}, {"measurement": "half-life", "setting": "[1]; other: oral gavage or intraperitoneal (IP) injection", "value": "~1.5", "unit": "h"}, {"measurement": "cross reactivity with L-type calcium channel", "setting": "L-type calcium channel", "value": "significant cross reactivity"}, {"measurement": "HNF4α expression in the intestine or kidney", "setting": "HNF4α protein; IP", "value": "does not change"}, {"measurement": "HNF4α protein in the liver", "setting": "HNF4α protein; IP", "value": "loss of HNF4α protein"}, {"measurement": "number of cells expressing Ki67 in liver, intestine or kidney", "setting": "HNF4α protein; versus vehicle", "value": "no difference"}, {"measurement": "acetylcarnitine", "setting": "T6PNE cells", "value": "concurrent increase"}, {"measurement": "longer chain acylcarnitines (C18, C18:1, C16, C14)", "setting": "T6PNE cells", "value": "decreased levels"}, {"measurement": "effect on HNF4α DNA binding", "setting": "HNF4α DNA binding", "value": "potently repressed"}, {"measurement": "toxicity in primary hepatocytes in vitro", "setting": "[2]", "value": "Toxicity was not observed"}, {"measurement": "steatosis in primary mouse hepatocytes in vitro", "setting": "[2]; 5μM, 3 days, Oil Red O", "value": "induced steatosis"}, {"measurement": "hepatic steatosis in vivo", "setting": "liver", "value": "marked fat accumulation (steatosis)"}, {"measurement": "effect on HNF4α expression in HepG2", "setting": "HNF4α gene expression [3]", "value": "strongly repressed"}, {"measurement": "effect on Kip2 expression", "setting": "p57Kip2 expression", "value": "reduced"}, {"measurement": "activity as PPARγ agonist", "setting": "PPARγ", "value": "lacked activity as a PPARγ agonist; also recorded: not to be a PPARγ agonist"}, {"measurement": "cross reactivity with CYP 2C19", "setting": "CYP (2C19)", "value": "significant cross reactivity"}, {"measurement": "effect on HNF4α expression in MIN6", "setting": "HNF4α gene expression [4]", "value": "strongly repressed"}, {"measurement": "toxicity to tumor cell lines in vitro", "setting": "tumor cell lines", "value": "toxic"}, {"measurement": "hepatic microsomal stability, compound remained", "setting": "[5]", "value": 22, "unit": "%"}, {"measurement": "OTC promoter-driven luciferase expression in CV-1 cells", "setting": "[6]", "value": "inhibited"}, {"measurement": "OTC promoter-driven luciferase expression in HepG2 cells", "setting": "[6]", "value": "inhibited"}, {"measurement": "effect on panel of 60 human tumor cell lines", "setting": "[7]", "value": "Slowed growth and/or toxicity"}, {"measurement": "effect on endogenous insulin expression / insulin promoter activity", "setting": "[8]", "value": "potently inhibited"}, {"measurement": "reduction of endogenous insulin gene expression", "setting": "[8]", "value": 50, "unit": "fold"}, {"measurement": "tolerability", "setting": "[9]; IP once per day for 5 days, 30 mg/kg", "value": "well tolerated"}, {"measurement": "blood chemistries, including ALT", "setting": "[9]; VetScan Liver Panel", "value": "unaffected"}]}]}
